Source: ChEMBL document CHEMBL3734650, “Synthesis and activity of novel 16-dehydropregnenolone acetate derivatives as inhibitors of type 1 5α-reductase and on cancer cell line SK-LU-1” (Bioorg Med Chem, 2015)
Calls of active or inactive are those of the source. The rule behind the calls is not given here.

Key:
[1] = system: MCF7; test: Cytotoxicity against human MCF7 cells as growth inhibition at 50 uM; assay type: functional; conditions: for inhibition of growth at 50 µM: read-out: GI
In short: (§1)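 Growth inhibition calculated from absorbance as 100 − (sample absorbance / vehicle absorbance × 100).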

[2] = system: Syrian golden hamster; test: Increase of diameter of pigmented spot of flank organs in gonadectomized golden hamster at 2 mg/kg, sc qd for 6 days co-administered with 1 mg/kg of testosterone (reference value: 2.03 +/- 0.63 millimeter); assay type: functional, Mesocricetus auratus
[3] = system: SK-LU-1; test: (§2) Cytotoxicity against human SKLU1 cells as growth inhibition at 50 uM; assay type: functional; in short: as §1
[4] = molecular target: T1, 3-oxo-5-alpha-steroid 4-dehydrogenase 1 (Rattus norvegicus, UniProt P24008); test: Inhibition of rat liver type 1 5alpha-reductase assessed as transformation of testosterone to dihydrotestosterone
T1 sequence (P24008 whole entry): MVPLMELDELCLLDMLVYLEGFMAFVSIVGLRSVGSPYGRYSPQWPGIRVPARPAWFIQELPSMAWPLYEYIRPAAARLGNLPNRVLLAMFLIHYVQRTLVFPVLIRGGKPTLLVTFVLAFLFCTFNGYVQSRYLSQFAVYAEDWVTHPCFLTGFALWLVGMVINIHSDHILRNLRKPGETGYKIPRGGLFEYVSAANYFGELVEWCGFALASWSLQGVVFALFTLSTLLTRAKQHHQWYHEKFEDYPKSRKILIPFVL
In short: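 Enzyme source: liver microsomes from overnight-fasted adult rats (8-month, 500 g), prepared in buffer A (20 mM sodium phosphate pH 6.5, 0.32 M sucrose, 0.1 mM DTT) at 4 °C, resuspended at 20 mg protein/mL. Inhibitors at 1 × 10⁻¹⁰ to 10⁻⁴ M. Radiolabelled T→DHT conversion quantified from TLC-plate radioactivity. IC50 taken from inhibition curves.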

[5] = system: Syrian golden hamster; test: Increase of prostate weight in gonadectomized golden hamster at 2 mg/kg, sc qd for 6 days co-administered with 1 mg/kg of testosterone (reference value: 50.4 +/- 9.9 mg); assay type: functional, Mesocricetus auratus, Prostate gland
[6] = system: Syrian golden hamster; test: Increase of seminal vesicles weight in gonadectomized golden hamster at 2 mg/kg, sc qd for 6 days co-administered with 1 mg/kg of testosterone (reference value: 96.11 +/- 12.5 mg); assay type: functional, Mesocricetus auratus
[7] = system: PC-3; test: (§3) Cytotoxicity against human PC3 cells assessed as growth inhibition at 50 uM; assay type: functional; in short: as §1
[8] = molecular target: T2, Androgen receptor (Rattus norvegicus, UniProt P15207); test: Displacement of [3H}-MIB from rat prostate cytosol androgen receptor assessed as relative binding affinity
T2 sequence (P15207 whole entry): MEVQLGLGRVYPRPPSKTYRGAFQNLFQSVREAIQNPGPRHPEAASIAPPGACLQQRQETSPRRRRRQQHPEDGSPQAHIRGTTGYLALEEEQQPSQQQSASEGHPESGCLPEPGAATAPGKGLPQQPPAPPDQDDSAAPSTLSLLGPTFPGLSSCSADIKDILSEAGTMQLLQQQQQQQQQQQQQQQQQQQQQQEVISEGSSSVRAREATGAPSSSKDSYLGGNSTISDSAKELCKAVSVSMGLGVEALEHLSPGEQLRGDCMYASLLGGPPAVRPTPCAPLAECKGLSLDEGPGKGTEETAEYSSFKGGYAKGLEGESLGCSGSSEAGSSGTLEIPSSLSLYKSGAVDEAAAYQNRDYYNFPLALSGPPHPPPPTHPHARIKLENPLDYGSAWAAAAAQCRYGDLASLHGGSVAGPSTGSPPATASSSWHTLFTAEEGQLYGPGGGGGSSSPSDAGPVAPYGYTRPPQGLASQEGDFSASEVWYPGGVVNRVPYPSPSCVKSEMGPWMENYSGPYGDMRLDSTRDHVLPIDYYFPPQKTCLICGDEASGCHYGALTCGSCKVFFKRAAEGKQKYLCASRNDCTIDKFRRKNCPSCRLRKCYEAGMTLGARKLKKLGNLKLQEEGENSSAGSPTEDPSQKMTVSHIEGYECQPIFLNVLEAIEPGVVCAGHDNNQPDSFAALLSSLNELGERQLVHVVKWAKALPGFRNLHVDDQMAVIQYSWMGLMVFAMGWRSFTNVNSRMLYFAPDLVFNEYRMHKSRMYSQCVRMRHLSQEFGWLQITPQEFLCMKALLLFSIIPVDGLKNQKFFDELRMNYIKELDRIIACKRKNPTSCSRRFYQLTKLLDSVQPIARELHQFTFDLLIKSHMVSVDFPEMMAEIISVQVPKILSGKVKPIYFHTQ

[9] = molecular target: T3, 3-oxo-5-alpha-steroid 4-dehydrogenase 2 (Homo sapiens, UniProt P31213); test: Inhibition of human prostate type 2 5alpha-reductase assessed as transformation of testosterone to dihydrotestosterone; assay type: tissue-based, Prostate gland
T3 sequence (P31213 whole entry): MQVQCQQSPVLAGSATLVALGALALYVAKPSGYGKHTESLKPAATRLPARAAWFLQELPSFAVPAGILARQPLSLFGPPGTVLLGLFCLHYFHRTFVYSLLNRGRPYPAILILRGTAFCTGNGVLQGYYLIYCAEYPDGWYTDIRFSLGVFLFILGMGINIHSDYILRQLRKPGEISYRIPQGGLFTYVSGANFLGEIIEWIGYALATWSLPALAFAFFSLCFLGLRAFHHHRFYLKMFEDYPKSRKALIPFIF
In short: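 Enzyme source: normal prostate from a person, homogenized in buffer A (20 mM sodium phosphate pH 6.5, 0.32 M sucrose, 0.1 mM DTT), pelleted at 1500 × g, resuspended at 5 mg protein/mL. Inhibitors at 1 × 10⁻¹⁰ to 10⁻⁴ M. Radiolabelled T→DHT conversion quantified by TLC lane radioactivity against total plate radioactivity. IC50 taken from inhibition curves.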

[10] = as §2; assay type: functional; conditions: SK-LU-1, read-out: GI; in short: as §1
[11] = as §3; assay type: functional; conditions: PC-3, read-out: GI; in short: as §1
[12] = system: Syrian golden hamster; test: Increase of prostate weight in gonadectomized golden hamster at 1 mg/kg, sc qd for 6 days co-administered with 1 mg/kg of testosterone (reference value: 50.4 +/- 9.9 mg); assay type: functional, Mesocricetus auratus, Prostate gland
[13] = system: Syrian golden hamster; test: Increase of seminal vesicles weight in gonadectomized golden hamster at 1 mg/kg, sc qd for 6 days co-administered with 1 mg/kg of testosterone (reference value: 96.11 +/- 12.5 mg); assay type: functional, Mesocricetus auratus
[14] = system: Syrian golden hamster; test: Increase of diameter of pigmented spot of flank organs in gonadectomized golden hamster at 1 mg/kg, sc qd for 6 days co-administered with 1 mg/kg of testosterone (reference value: 2.03 +/- 0.63 millimeter); assay type: functional, Mesocricetus auratus
[15] = system: Syrian golden hamster; test: Increase of diameter of pigmented spot of flank organs in gonadectomized golden hamster at 1 mg/kg, sc qd for 6 days (reference value: 2.03 +/- 0.63 millimeter); assay type: functional, Mesocricetus auratus
[16] = system: Syrian golden hamster; test: Increase of seminal vesicles weight in gonadectomized golden hamster at 1 mg/kg, sc qd for 6 days (reference value: 96.11 +/- 12.5 mg); assay type: functional, Mesocricetus auratus
[17] = system: Syrian golden hamster; test: Increase of prostate weight in gonadectomized golden hamster at 1 mg/kg, sc qd for 6 days (reference value: 50.4 +/- 9.9 mg); assay type: functional, Mesocricetus auratus, Prostate gland

Structure (SMILES) | growth inhibition (GI) [1] | Activity [2] [mm] | growth inhibition (GI) [3] | IC50 [4] | Activity [5] [mg] | Activity [6] [mg] | growth inhibition (GI) [7] | IC50 [8] | IC50 [9] | inhibition of growth at 50 µM [1] [%] | inhibition of growth at 50 µM [10] [%] | IC50 ([4]; read-out: IC50) [µM] | inhibition of growth at 50 µM [11] [%] | IC50 ([9]; read-out: IC50) [µM] | Activity [12] [mg] | Activity [13] [mg] | Activity [14] [mm] | Activity [15] [mm] | Activity [16] [mg] | Activity [17] [mg]
C[C@]12CC[C@H](OC(=O)C3CCCC3)CC1=CC[C@@H]1[C@@H]2CC[C@]2(C)C(C(=O)Cn3cncn3)=CC[C@@H]12 | inactive | 2.8 | inactive | Not Active | 97 | 120 | inactive | Not Active | Not Active |  |  |  |  |  |  |  |  |  |  | 
CCCCCC(=O)O[C@H]1CC[C@@]2(C)C(=CC[C@@H]3[C@@H]2CC[C@]2(C)C(C(=O)Cn4cncn4)=CC[C@@H]32)C1 |  | 2.8 |  |  | 86.9 | 200 |  | Not Active | Not Active | 14.4 | 6.4 | 100 | 16.9 |  |  |  |  |  |  | 
CC(=O)N1CCN(c2ccc(OCC3COC(Cn4ccnc4)(c4ccc(Cl)cc4Cl)O3)cc2)CC1 (stereo not given) [KETOCONAZOLE] |  |  |  |  |  |  |  |  |  | 95.2 | 73.4 |  | 88.5 |  |  |  |  |  |  | 
C[C@]12CC[C@H](OC(=O)C3CC3)CC1=CC[C@@H]1[C@@H]2CC[C@]2(C)C(C(=O)Cn3cncn3)=CC[C@@H]12 | inactive | 2.88 | inactive | Not Active | 107.48 | 180.3 | inactive | Not Active |  |  |  |  |  | 118 |  |  |  |  |  | 
CCCCC(=O)O[C@H]1CC[C@@]2(C)C(=CC[C@@H]3[C@@H]2CC[C@]2(C)C(C(=O)Cn4cncn4)=CC[C@@H]32)C1 |  | 3.71 |  |  | 82.3 | 180.03 |  | Not Active | Not Active | 38.5 | 20.2 | 0.32 | 38.2 |  |  |  |  |  |  | 
C[C@]12CC[C@H](O)CC1=CC[C@@H]1[C@@H]2CC[C@]2(C)C(C(=O)Cn3cncn3)=CC[C@@H]12 |  | 3.05 |  | Not Active | 89 | 163.33 |  | Not Active | Not Active | 62.1 | 88.9 |  | 61.3 |  |  |  |  |  |  | 
C[C@]12CC[C@H](OC(=O)C3CCC3)CC1=CC[C@@H]1[C@@H]2CC[C@]2(C)C(C(=O)Cn3cncn3)=CC[C@@H]12 | inactive | 2.14 | inactive | Not Active | 100 | 130 | inactive | Not Active | Not Active |  |  |  |  |  |  |  |  |  |  | 
CC(C)(C)NC(=O)[C@H]1CC[C@H]2[C@@H]3CC[C@H]4NC(=O)C=C[C@]4(C)[C@H]3CC[C@]12C [FINASTERIDE] | inactive |  | inactive |  |  |  | inactive |  |  |  |  |  |  |  | 69.6 | 161.4 | 3.57 |  |  | 
C[C@]12CC[C@H]3[C@@H](CCC4=CC(=O)CC[C@@]43C)[C@@H]1CC[C@@H]2O [TESTOSTERONE] |  |  |  |  |  |  |  |  |  |  |  |  |  |  |  |  |  | 5.65 | 200.6 | 98
C[C@]12CC[C@H](OC(=O)C3CCCCCC3)CC1=CC[C@@H]1[C@@H]2CC[C@]2(C)C(C(=O)Cn3cncn3)=CC[C@@H]12 | inactive | 4.45 | inactive | Not Active | 78.2 | 203.98 | inactive | Not Active |  |  |  |  |  |  |  |  |  |  |  | 
CC(=O)O[C@H]1CC[C@@]2(C)C(=CC[C@@H]3[C@@H]2CC[C@]2(C)C(C(=O)Cn4cncn4)=CC[C@@H]32)C1 |  | 2.9 |  | Not Active | 87.65 | 216.075 |  | Not Active |  | 59.4 | 74.8 |  | 56.2 | 100 |  |  |  |  |  | 
CCC(=O)O[C@H]1CC[C@@]2(C)C(=CC[C@@H]3[C@@H]2CC[C@]2(C)C(C(=O)Cn4cncn4)=CC[C@@H]32)C1 |  | 2.79 |  |  | 89.55 | 157.08 | inactive | Not Active | Not Active | 5.9 | 8.8 | 0.088 |  |  |  |  |  |  |  | 
CCCC(=O)O[C@H]1CC[C@@]2(C)C(=CC[C@@H]3[C@@H]2CC[C@]2(C)C(C(=O)Cn4cncn4)=CC[C@@H]32)C1 |  | 2.71 |  | Not Active | 81.3 | 138.9 |  | Not Active | Not Active | 25.6 | 15.6 |  | 9.2 |  |  |  |  |  |  | 
C[C@]12CC[C@H](OC(=O)C3CCCCC3)CC1=CC[C@@H]1[C@@H]2CC[C@]2(C)C(C(=O)Cn3cncn3)=CC[C@@H]12 | inactive | 3 | inactive | Not Active | 88 | 150 | inactive | Not Active | Not Active |  |  |  |  |  |  |  |  |  |  | 
